The values below come from ChEMBL document CHEMBL4622869, “Discovery and structure-activity relationships study of positive allosteric modulators of the M3 muscarinic acetylcholine receptor” (Bioorg Med Chem, 2020).

Where only a bound is given, the exact number is not on record here.

Data set [1] concerns the target T1, Muscarinic acetylcholine receptor M5 (Homo sapiens) (UniProt P08912).
T1 sequence (whole entry): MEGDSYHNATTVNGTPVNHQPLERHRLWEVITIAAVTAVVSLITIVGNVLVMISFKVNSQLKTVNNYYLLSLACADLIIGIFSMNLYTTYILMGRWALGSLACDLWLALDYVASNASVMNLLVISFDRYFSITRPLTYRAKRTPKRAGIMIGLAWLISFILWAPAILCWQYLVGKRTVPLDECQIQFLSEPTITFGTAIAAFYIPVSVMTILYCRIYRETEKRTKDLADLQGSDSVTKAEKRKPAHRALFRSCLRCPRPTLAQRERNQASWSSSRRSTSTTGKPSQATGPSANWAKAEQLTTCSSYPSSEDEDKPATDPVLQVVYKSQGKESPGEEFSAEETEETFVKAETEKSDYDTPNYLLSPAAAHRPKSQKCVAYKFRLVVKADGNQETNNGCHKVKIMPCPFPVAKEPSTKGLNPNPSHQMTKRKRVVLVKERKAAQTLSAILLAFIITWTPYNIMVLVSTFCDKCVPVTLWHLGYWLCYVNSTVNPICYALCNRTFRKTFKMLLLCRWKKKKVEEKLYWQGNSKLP
Nature of the data set: Positive allosteric modulation of recombinant human muscarinic acetylcholine receptor M5 expressed in CHOK1 cells assessed as increase in carbachol-induced intracellular calcium flux at 10 uM preincubated for 5 mins followed by carbachol addition by Fluo4-AM dye based FLIPR assay relative to carbachol. Particulars: CHO-K1. The class given is functional, cell-based. The essentials: (§1)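 CHO-K1 cells stably expressing human or rat M1–M5; M2 and M4 lines also co-express human Gα16. Cells loaded with 3.1 μM Fluo-4 AM in HBSS/20 mM HEPES pH 7.5/BSA/2.5 mM probenecid for ~2 h at room temperature. Test substance at 10 μM final, then carbachol (0.0024 nM–100 μM) ~5 min later; Ca2+ read by FLIPR Tetra. Fold shift = carbachol EC50 without / with test substance, from logistic fits.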
Background: Calcium assays in cells follow changes in intracellular calcium, usually with a dye or a luminescent sensor.

The target of data set [2] is Muscarinic acetylcholine receptor M3 (Homo sapiens) (UniProt P20309). The data set is described as follows: Positive allosteric modulation of recombinant human muscarinic acetylcholine receptor M3 expressed in CHOK1 cells assessed as increase in carbachol-induced intracellular calcium flux at 10 uM preincubated for 5 mins followed by carbachol addition by Fluo4-AM dye based FLIPR assay relative to carbachol. The class given is functional, cell-based. Particulars: CHO-K1. The essentials:
as §1

The target of a further data set is T2, Thrombopoietin receptor (Homo sapiens, UniProt P40238).
T2 sequence (P40238 whole entry): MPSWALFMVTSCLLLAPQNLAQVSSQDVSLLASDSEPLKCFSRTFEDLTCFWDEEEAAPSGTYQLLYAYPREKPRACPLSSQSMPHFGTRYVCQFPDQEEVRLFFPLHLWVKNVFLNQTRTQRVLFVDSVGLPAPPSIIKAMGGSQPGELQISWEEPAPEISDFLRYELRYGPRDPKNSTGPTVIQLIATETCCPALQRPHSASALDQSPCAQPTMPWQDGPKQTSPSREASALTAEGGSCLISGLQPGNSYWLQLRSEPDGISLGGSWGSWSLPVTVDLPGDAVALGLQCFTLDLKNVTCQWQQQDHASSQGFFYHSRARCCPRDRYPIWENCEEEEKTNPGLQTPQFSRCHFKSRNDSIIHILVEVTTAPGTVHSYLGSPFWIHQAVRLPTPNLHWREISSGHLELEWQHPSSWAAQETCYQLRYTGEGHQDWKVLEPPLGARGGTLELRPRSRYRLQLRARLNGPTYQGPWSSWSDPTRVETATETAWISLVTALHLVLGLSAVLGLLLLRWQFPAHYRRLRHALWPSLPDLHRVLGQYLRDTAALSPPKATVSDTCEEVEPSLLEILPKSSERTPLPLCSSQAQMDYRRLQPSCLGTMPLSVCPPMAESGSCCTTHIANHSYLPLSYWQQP
The data set is described as follows: Agonist activity at recombinant human c-Mpl receptor transfected in BA/F3 cells assessed as increase in cell proliferation by cell counting analysis. The class given is cell-based. Particulars: baf3. The essentials:
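Ba/F3 cells stably transfected with human c-Mpl by electroporation with blasticidin selection. 1×10^4 cells/well in RPMI-1640 with 10% FBS, with test substance (100 nM to 10 μM final), overnight at 37°C in 5% CO2. Cell Counting Kit added for about 5 h, then A450 read. Scale: untreated wells 0%, reference c-Mpl agonist at 1 μM 100%. EC30 from logistic regression.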

Data set [3] can be described thus: Half life in Crl:CD(SD) rat at 0.3 mg/kg, iv measured up to 24 hrs by LC-MS/MS analysis. Particulars: in vivo. Type of data set: ADME, organism-based. The essentials: (§2)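 Male Crl:CD(SD) rats, 8 weeks old, food deprived (n=4); iv 0.3 mg/kg or po 1 mg/kg in DMF/propylene glycol/water for injection (1/1/8) containing 1 M NaOH (2 equivalents). Plasma sampled to 24 h, assayed by validated LC-MS/MS. Parameters from each animal by noncompartmental analysis, reported as means.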

A short description of data set [4]: Oral bioavailability in Crl:CD(SD) rat at 1 mg/kg measured up to 24 hrs by LC-MS/MS analysis. The class given is ADME, organism-based. The note with it: in vivo. The essentials:
as §2

Data set [5] deals with Muscarinic acetylcholine receptor M3 (Rattus norvegicus) (UniProt P08483). Nature of the data set: Positive allosteric modulation of muscarinic acetylcholine receptor M3 in Sprague-Dawley rat urinary bladder assessed as increase in 8 Hz electrical field stimulation-induced bladder contraction. The essentials:
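Female Sprague-Dawley rats, 9–10 weeks old. Longitudinal bladder strips (~10×2 mm) in Krebs at 37°C, gassed with 95% O2/5% CO2. EFS at 8 Hz, 10 s trains, 0.3 ms pulses, voltage set to give about half-maximal response. Drug added cumulatively at 1, 3 and 10 μM, 10 stimulations per concentration. Contraction = peak minus basal tone, averaged over the last 3 contractions and compared with pre-drug value (n=7).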

Data set [6] can be described thus: AUCinfinity in Crl:CD(SD) rat at 0.3 mg/kg, iv measured up to 24 hrs by LC-MS/MS analysis. The class given is ADME, organism-based. The note with it: in vivo. More on the design: dose 0.3 mg/kg, route intravenous, time infinity. A digest of the protocol: as §2
For data set [7], the target named is T3, Muscarinic acetylcholine receptor M2 (Homo sapiens) (UniProt P08172).
T3 sequence (whole entry): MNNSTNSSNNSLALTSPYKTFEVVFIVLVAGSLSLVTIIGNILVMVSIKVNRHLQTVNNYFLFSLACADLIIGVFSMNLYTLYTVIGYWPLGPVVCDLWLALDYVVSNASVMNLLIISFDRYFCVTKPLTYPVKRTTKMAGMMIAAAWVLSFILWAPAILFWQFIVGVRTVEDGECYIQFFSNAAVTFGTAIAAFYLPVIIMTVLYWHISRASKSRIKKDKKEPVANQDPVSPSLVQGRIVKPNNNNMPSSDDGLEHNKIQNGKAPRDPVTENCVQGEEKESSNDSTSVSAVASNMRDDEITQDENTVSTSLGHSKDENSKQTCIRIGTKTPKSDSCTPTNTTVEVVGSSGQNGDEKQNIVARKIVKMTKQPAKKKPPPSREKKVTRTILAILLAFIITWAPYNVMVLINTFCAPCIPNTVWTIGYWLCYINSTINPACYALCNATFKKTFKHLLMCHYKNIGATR
The data set is described as follows: Positive allosteric modulation of recombinant human muscarinic acetylcholine receptor M2 expressed in CHOK1 cells coexpressing G-alpha16 assessed as increase in carbachol-induced intracellular calcium flux at 10 uM preincubated for 5 mins followed by carbachol addition by Fluo4-AM based FLIPR assay relative to carbachol. Particulars: CHO-K1. The class given is functional, cell-based. A digest of the protocol:
as §1

Chain of Muscarinic acetylcholine receptor M3 (Rattus norvegicus) (P08483 whole entry, looked up): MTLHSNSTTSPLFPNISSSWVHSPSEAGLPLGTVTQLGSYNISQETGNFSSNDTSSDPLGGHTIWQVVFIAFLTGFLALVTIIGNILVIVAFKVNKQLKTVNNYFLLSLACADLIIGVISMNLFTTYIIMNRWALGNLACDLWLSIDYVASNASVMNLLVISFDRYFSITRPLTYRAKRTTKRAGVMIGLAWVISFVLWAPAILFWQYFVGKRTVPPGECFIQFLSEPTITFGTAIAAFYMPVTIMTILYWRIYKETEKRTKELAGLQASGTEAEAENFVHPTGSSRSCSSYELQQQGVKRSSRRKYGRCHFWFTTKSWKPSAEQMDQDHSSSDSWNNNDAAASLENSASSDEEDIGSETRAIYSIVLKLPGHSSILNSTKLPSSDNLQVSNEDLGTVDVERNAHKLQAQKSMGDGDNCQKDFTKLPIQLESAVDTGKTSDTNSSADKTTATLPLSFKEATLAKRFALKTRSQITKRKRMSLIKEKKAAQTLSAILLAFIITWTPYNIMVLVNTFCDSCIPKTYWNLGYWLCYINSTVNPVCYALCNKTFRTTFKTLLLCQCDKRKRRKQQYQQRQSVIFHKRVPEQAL
Chain of Muscarinic acetylcholine receptor M3 (Homo sapiens) (P20309 whole entry, looked up): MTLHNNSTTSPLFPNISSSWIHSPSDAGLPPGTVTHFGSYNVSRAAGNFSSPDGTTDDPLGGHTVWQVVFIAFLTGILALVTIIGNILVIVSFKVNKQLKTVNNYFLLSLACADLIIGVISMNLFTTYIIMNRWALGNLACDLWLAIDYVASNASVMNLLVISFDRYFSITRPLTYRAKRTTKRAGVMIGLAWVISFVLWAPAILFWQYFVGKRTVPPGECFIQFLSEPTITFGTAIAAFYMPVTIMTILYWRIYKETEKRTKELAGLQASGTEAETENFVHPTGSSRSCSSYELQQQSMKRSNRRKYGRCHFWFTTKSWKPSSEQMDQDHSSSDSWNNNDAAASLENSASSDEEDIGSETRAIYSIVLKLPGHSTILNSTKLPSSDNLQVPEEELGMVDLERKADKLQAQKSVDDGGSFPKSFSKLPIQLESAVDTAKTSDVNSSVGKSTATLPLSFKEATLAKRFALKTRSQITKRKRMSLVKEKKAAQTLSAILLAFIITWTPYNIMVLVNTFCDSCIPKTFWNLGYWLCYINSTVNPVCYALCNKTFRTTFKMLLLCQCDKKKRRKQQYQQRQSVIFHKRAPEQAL

Take `CC[C@@H]1CCCN1Cc1sc(NC(=O)c2cnc(N3CCC(C(=O)O)CC3)cn2)nc1-c1ccc(OC)c(C(F)(F)F)c1.Cl.Cl`: the fold change (FC) in data set [1] came to 94; in data set [2], 269; in data set [7], 1.3. Also, at Thrombopoietin receptor, the concentration for an effect of 30% (EC30) (as a rule, the concentration at which the effect reaches the 30% level) is above 10 µM. Moreover, the half-life (in general, how long it takes for the measured level to halve) in data set [3] is 2.43 h. Moreover, the bioavailability (usually dose-corrected exposure relative to a reference, in per cent) in data set [4] is 19%. In data set [5], the Activity result was “Dose-dependent effect”. In data set [6], the AUC(0-inf) (commonly total exposure, with the tail of the curve extrapolated) is 330 ng·h/mL.
